These results are taken from ChEMBL document CHEMBL1150299, “Design, synthesis, and application of novel triclosan prodrugs as potential antimalarial and antibacterial agents” (Bioorg Med Chem, 2008).

As a reminder, the IC50 is the concentration that inhibits the measured activity by half. One may read the MIC as the smallest concentration in the dilution series that meets the test's criterion for growth inhibition. Low readings indicate greater potency, high ones weaker potency.

In brackets after ≈: the same amount, converted by molar mass.

For data set [1], the system named is Escherichia coli. In words: Stability assessed as half life of prodrug disappearance in Escherichia coli culture. In kind it is ADME, organism-based. The settings on record: in vivo. An outline of the steps:
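E. coli cultures exposed to prodrug for 0, 2, 5, 10 and 20 min, then pelleted at 4 °C, washed in LB and resuspended in 50 mM Tris pH 7.5. Extracts cleaned by solid-phase extraction with methanol elution, then run on C18 reverse-phase FPLC with isocratic acetonitrile and UV detection at 230 nm. Half-life taken from prodrug disappearance.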

For data set [2], the system named is Escherichia coli. In words: Antibacterial activity against wild type Escherichia coli K12 after 12 hrs by microdilution method. The following applies: K12, 12 h. Format: functional, organism-based. In a few lines:
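Wild-type K12 grown in LB to mid-log, diluted 100-fold; 100 µl used to inoculate tubes of 10 mL LB containing inhibitor (stocks about 10 mM in DMSO). IC50 is the mean of at least three sets; values are means ± SD of at least three experiments in duplicate.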

Data set [3] in a line: Stability at -10 to 40 degC after 24 hrs by FPLC assay. Format: physicochemical. In a few lines:
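Prodrugs held in Luria Broth (pH 7.2) for 24 h at temperatures between -10 and 40 °C. Release of triclosan monitored by FPLC with UV detection.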

For data set [4], the system named is Plasmodium falciparum. In words: Antimalarial activity against chloroquine-sensitive Plasmodium falciparum FCK2. Format: functional, organism-based.
Data set [5] relates to Plasmodium falciparum. In words: Stability assessed as half life of prodrug disappearance in Plasmodium falciparum culture. The settings on record: in vivo. Format: ADME, organism-based. An outline of the steps: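 Synchronized young-trophozoite cultures treated with prodrug for 0, 0.5, 3, 6, 12, 18, 24 and 36 h. Parasites isolated into PBS, processed by solid-phase extraction, then analysed by C18 reverse-phase FPLC with absorbance at 230 nm. Half-life derived from loss of the prodrug peak.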

On to `NC(=O)CCC(=O)Oc1cc(Cl)ccc1Oc1ccc(Cl)cc1Cl`, for which the t1/2 in data set [1] is reported as 12 min. In data set [2], this molecule returned an IC50 of 220 nM and an MIC of 0.6 µM (≈ 0.233 µg/mL). Also, the Stability entry in data set [3] was “Stable”. In data set [4], this molecule registered an IC50 of 6700 nM and an MIC of 27.9 µM (≈ 10.8 µg/mL).

As for `O=C(O)CCCC(=O)Oc1cc(Cl)ccc1Oc1ccc(Cl)cc1Cl`, the t1/2 in data set [5] amounted to 570 min; in data set [1], 9 min. Also, the IC50 came to 330 nM in data set [2] and 520 nM in data set [4]. The figures for the MIC in data set [2] and in data set [4] were 0.75 µM (≈ 0.303 µg/mL) and 4.8 µM (≈ 1.94 µg/mL), respectively. Further, the Stability entry in data set [3] is recorded as “Stable”.

As for `O=C(Oc1cc(Cl)ccc1Oc1ccc(Cl)cc1Cl)c1cccnc1`, in data set [2], the IC50 was 3100 nM and it took 9 µM (≈ 3.55 µg/mL) to inhibit growth (MIC). The Stability result in data set [3] was “Stable”. Moreover, in data set [4], the IC50 is 1150 nM and the MIC turned out to be 9.7 µM (≈ 3.83 µg/mL).

`C[n+]1cccc(C(=O)Oc2cc(Cl)ccc2Oc2ccc(Cl)cc2Cl)c1.[Cl-]`: the IC50 in data set [2] turned out to be 3600 nM; in data set [4] it was 2070 nM. Also, the values for the MIC in data set [2] and in data set [4] were 10.2 µM and 13.7 µM, respectively. The Stability entry in data set [3] is on record as “Stable”.

In the case of `CN(C)CCOC(=O)CCCC(=O)Oc1cc(Cl)ccc1Oc1ccc(Cl)cc1Cl`, the values for the t1/2 in data set [5] and in data set [1] were 567 min and 6 min, respectively. The results for the half-maximal inhibitory concentration (IC50) in data set [2] and in data set [4] were 260 nM and 620 nM, respectively. Also, the MIC in data set [2] is 0.55 µM (≈ 0.261 µg/mL); in data set [4], 7.9 µM (≈ 3.75 µg/mL). In addition, the Stability entry in data set [3] is “Stable”.

As for `C[N+](C)(C)CCOC(=O)CCCC(=O)Oc1cc(Cl)ccc1Oc1ccc(Cl)cc1Cl.[Cl-]`, the t1/2 in data set [1] was 8 min. In data set [2], this molecule displayed an IC50 of 420 nM and an MIC of 1 µM. For the same molecule, the Stability result in data set [3] was “Stable”. Besides, in data set [4], the IC50 is 3020 nM and 19.7 µM was the least that counted as inhibitory (MIC).

On to `CC(=O)CCC(=O)Oc1cc(Cl)ccc1Oc1ccc(Cl)cc1Cl`, for which the t1/2 in data set [5] was determined as 572 min. In addition, the IC50 in data set [2] worked out at 77000 nM; in data set [4] it was 680 nM. Also, the Stability result in data set [3] was “Stable”. Further, it took 6.2 µM (≈ 2.4 µg/mL) to inhibit growth in data set [4] (MIC).

In turn, `CCCCC(=O)Oc1cc(Cl)ccc1Oc1ccc(Cl)cc1Cl` registered an IC50 in data set [2] of 140000 nM. The Stability entry in data set [3] was “Stable”. Further, in data set [4], the IC50 is 8900 nM and 33.8 µM (≈ 12.6 µg/mL) was the least that counted as inhibitory (MIC).

For the molecule `Oc1cc(Cl)ccc1Oc1ccc(Cl)cc1Cl` [TRICLOSAN], in data set [2], the IC50 was determined as 750 nM and the MIC amounted to 1 µM (≈ 0.29 µg/mL). The Stability result in data set [3] is listed as “Stable”. In data set [4], this molecule showed a concentration for half-maximal inhibition (IC50) of 2290 nM and an MIC of 17.6 µM (≈ 5.1 µg/mL).
